Data from ChEMBL document CHEMBL2346664, “Synthesis, characterization and in vitro anticancer evaluation of novel 1,2,4-triazolin-3-one derivatives” (2013).

Experiments:
Type in all cases: functional
MOLT-4 = experiment: Growth inhibition of human MOLT4 cells assessed as growth inhibition at 10 uM after 48 hrs by sulforhodamine B assay; conditions: MOLT-4, 48 h, read-out: GI
OVCAR-3 = experiment: Growth inhibition of human OVCAR3 cells assessed as cell growth at 10 '-6 M after 48 hrs by sulforhodamine B assay; conditions: OVCAR-3, 48 h, read-out: Activity
OVCAR-5 [1] = experiment: Growth inhibition of human OVCAR5 cells assessed as cell growth at 10 '-4 M after 48 hrs by sulforhodamine B assay; conditions: OVCAR-5, 48 h, read-out: Activity
ACHN [2] = experiment: Growth inhibition of human ACHN cells assessed as growth inhibition at 10 uM after 48 hrs by sulforhodamine B assay; conditions: read-out: GI
Procedure, shortened: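 Percent growth inhibition from the single 10^-5 M NCI-60 screen, reported as 100 minus growth percent. Growth percent was measured after 48 h drug exposure at 37 °C, 5% CO2, using TCA fixation, SRB staining and absorbance at 515 nm, against untreated controls and time-zero plates.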

BT-549 = experiment: Growth inhibition of human BT549 cells after 48 hrs by sulforhodamine B assay; conditions: BT-549, 48 h
Procedure, shortened: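 NCI 60-cell-line five-dose screen at 0.01, 0.1, 1, 10 and 100 µM final. Cells were plated at 5,000–40,000/well and grown 24 h at 37 °C, 5% CO2, then exposed to drug continuously for 48 h. Adherent cells were fixed with cold TCA (10% final) and stained with SRB; absorbance read at 515 nm. GI50 is the concentration where [(Ti-Tz)/(C-Tz)]×100 = 50, with Tz plates fixed at drug addition.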

KM12 = experiment: Growth inhibition of human KM12 cells assessed as cell growth at 10 '-8 M after 48 hrs by sulforhodamine B assay; conditions: KM12, 48 h, read-out: Activity
UO-31 = experiment: Growth inhibition of human UO31 cells assessed as cell growth at 10 '-4 M after 48 hrs by sulforhodamine B assay; conditions: UO-31, 48 h, read-out: Activity
ACHN [3] = experiment: Growth inhibition of human ACHN cells assessed as cell growth at 10 '-5 M after 48 hrs by sulforhodamine B assay; conditions: read-out: Activity
Procedure, shortened: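 Percent growth at each of the five concentrations of the 48 h continuous-exposure NCI SRB screen. Drug stocks were in DMSO at 400× the top final concentration and diluted in medium with gentamicin. Growth was calculated as [(Ti-Tz)/(C-Tz)]×100 when Ti ≥ Tz, or [(Ti-Tz)/Tz]×100 when Ti < Tz. Tz plates were fixed at drug addition; untreated wells served as control. Absorbance was read at 515 nm.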

NCI-H460 [4] = experiment: Growth inhibition of human NCI-H460 cells after 48 hrs by sulforhodamine B assay; conditions: NCI-H460, 48 h
DU-145 = experiment: Growth inhibition of human DU145 cells assessed as growth inhibition at 10 uM after 48 hrs by sulforhodamine B assay; conditions: DU-145, 48 h, read-out: GI
SF-268 [5] = experiment: Growth inhibition of human SF268 cells assessed as growth inhibition at 10 uM after 48 hrs by sulforhodamine B assay; conditions: SF-268, 48 h, read-out: GI
RXF 393 = experiment: Growth inhibition of human RXF393 cells assessed as cell growth at 10 '-6 M after 48 hrs by sulforhodamine B assay; conditions: RXF 393, 48 h, read-out: Activity
NCI-H460 [6] = experiment: Growth inhibition of human NCI-H460 cells assessed as cell growth at 10 '-6 M after 48 hrs by sulforhodamine B assay; conditions: NCI-H460, 48 h, read-out: Activity
T47D = experiment: Growth inhibition of human T47D cells assessed as cell growth at 10 '-8 M after 48 hrs by sulforhodamine B assay; conditions: read-out: Activity
SK-OV-3 = experiment: Growth inhibition of human SKOV3 cells assessed as growth inhibition at 10 uM after 48 hrs by sulforhodamine B assay; conditions: SK-OV-3, 48 h, read-out: GI
OVCAR-5 [7] = experiment: Growth inhibition of human OVCAR5 cells assessed as cell growth at 10 '-7 M after 48 hrs by sulforhodamine B assay; conditions: OVCAR-5, 48 h, read-out: Activity
SF-295 = experiment: Growth inhibition of human SF295 cells assessed as cell growth at 10 '-6 M after 48 hrs by sulforhodamine B assay; conditions: SF-295, 48 h, read-out: Activity
MCF7 = experiment: Growth inhibition of human MCF7 cells assessed as cell growth at 10 '-4 M after 48 hrs by sulforhodamine B assay; conditions: MCF7, 48 h, read-out: Activity
HT-29 = experiment: Growth inhibition of human HT-29 cells after 48 hrs by sulforhodamine B assay; conditions: HT-29, 48 h
Procedure, shortened: (§1)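 NCI 60-cell-line five-dose screen. Cells were plated at 5,000–40,000/well by doubling time and grown 24 h at 37 °C, 5% CO2. Time-zero plates were TCA-fixed. Drug from DMSO stock was tested at 0.01, 0.1, 1, 10 and 100 µM final for 48 h continuous exposure. Read-out was SRB at 515 nm. GI50 is the concentration giving 50% reduction in net protein increase versus untreated control.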

IGROV-1 = experiment: Growth inhibition of human IGROV1 cells assessed as cell growth at 10 uM after 48 hrs by sulforhodamine B assay; conditions: IGROV-1, 48 h, read-out: Activity
LOX IMVI = experiment: Growth inhibition of human LOXIMVI cells assessed as growth inhibition at 10 uM after 48 hrs by sulforhodamine B assay; conditions: read-out: GI
SNB-19 = experiment: Growth inhibition of human SNB19 cells assessed as cell growth at 10 '-8 M after 48 hrs by sulforhodamine B assay; conditions: SNB-19, 48 h, read-out: Activity
HCT-116 [8] = experiment: Growth inhibition of human HCT116 cells after 48 hrs by sulforhodamine B assay; conditions: HCT-116, 48 h; procedure, shortened: as §1
HCT-116 [9] = experiment: Growth inhibition of human HCT116 cells assessed as cell growth at 10 '-8 M after 48 hrs by sulforhodamine B assay; conditions: HCT-116, 48 h, read-out: Activity
SF-268 [10] = experiment: Growth inhibition of human SF268 cells after 48 hrs by sulforhodamine B assay; conditions: SF-268, 48 h
SF-539 = experiment: Growth inhibition of human SF539 cells assessed as growth inhibition at 10 uM after 48 hrs by sulforhodamine B assay; conditions: SF-539, 48 h, read-out: GI
[11] = read-out: LD50 (the source's name)

## Cc1cc(=O)oc2cc(OCCn3c(C)nn(-c4ccc(Cl)cc4)c3=O)ccc12
MOLT-4
  inhibition of growth at 10 µM: 62.4%
OVCAR-3
  growth at 1 µM: 96%
OVCAR-5 [1]
  growth at 100 µM: 45%
ACHN [2]
  inhibition of growth at 10 µM: 58.1%
BT-549
  GI50: 1650 nM
  TGI: 9940 nM
BT-549; [11]
  CC50: > 1000 nM
KM12
  growth at 0.01 µM: 104%
UO-31
  growth at 100 µM: 39%
ACHN [3]
  growth at 10 µM: 35%
NCI-H460 [4]
  GI50: 2800 nM
  TGI: > 1000 nM
NCI-H460 [4]; [11]
  CC50: > 1000 nM
DU-145
  inhibition of growth at 10 µM: 78.4%
SF-268 [5]
  inhibition of growth at 10 µM: 49.7%
RXF 393
  growth at 1 µM: 75%
NCI-H460 [6]
  growth at 1 µM: 83%
T47D
  growth at 0.01 µM: 98%
SK-OV-3
  inhibition of growth at 10 µM: 58.9%
OVCAR-5 [7]
  growth at 0.1 µM: 102%
SF-295
  growth at 1 µM: 74%
MCF7
  growth at 100 µM: 21%
HT-29
  GI50: 3820 nM
  TGI: > 1000 nM
HT-29; [11]
  CC50: > 1000 nM
IGROV-1
  growth at 10 µM: 59.7%
LOX IMVI
  inhibition of growth at 10 µM: 52%
SNB-19
  growth at 0.01 µM: 92%
HCT-116 [8]
  GI50: 3570 nM
  TGI: > 1000 nM
HCT-116 [8]; [11]
  CC50: > 1000 nM
HCT-116 [9]
  growth at 0.01 µM: 101%
SF-268 [10]
  GI50: 1360 nM
  TGI: > 1000 nM
SF-268 [10]; [11]
  CC50: > 1000 nM
SF-539
  inhibition of growth at 10 µM: 70.5%
